Experiment [1] deals with Human alphaherpesvirus 3. Nature of the experiment: Antiviral activity against Varicella-Zoster virus YS strain. It counts as functional, organism-based. Conditions: Human alphaherpesvirus 3, YS.
For experiment [2], the system named is Human alphaherpesvirus 3. Nature of the experiment: Antiviral activity against Varicella-Zoster virus 07/1 strain. It counts as functional, organism-based. Conditions: Human alphaherpesvirus 3, 07/1. In a few lines:
(§1)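 HEL cell monolayers were infected with VZV (TK⁻ strains YS/R and 07/1) for 2 h. Residual virus was then removed and medium with graded compound concentrations was added, in duplicate. After 5 days at 37 °C, cells were ethanol-fixed and Giemsa-stained, and plaques were counted microscopically.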

The subject of experiment [3] is Human alphaherpesvirus 3. Nature of the experiment: Antiviral activity against Varicella-Zoster virus YS/R strain. It counts as functional, organism-based. Conditions: Human alphaherpesvirus 3, YS/R. In a few lines:
as §1

In experiment [4] the test system is Human betaherpesvirus 5. Nature of the experiment: Antiviral activity against human cytomegalovirus AD169 strain. It counts as functional, organism-based. Conditions: Human betaherpesvirus 5, AD169. Summed up: (§2)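 Virus was removed and medium with graded compound concentrations was added, in duplicate. After 7 days at 37 °C, cells were ethanol-fixed and Giemsa-stained, and cytopathogenicity was scored microscopically.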

In experiment [5] the test system is Human betaherpesvirus 5. Nature of the experiment: Antiviral activity against human cytomegalovirus Davis strain. Conditions: Human betaherpesvirus 5, Davis. It counts as functional, organism-based. Summed up: as §2
Experiment [6] deals with HEL. Nature of the experiment: Cytotoxic activity against cultured human embryonic lung (HEL) cells. It counts as functional. Summed up: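 HEL cells were seeded at 5 × 10³/well and grown for 24 h, then exposed to graded compound concentrations for 3 days at 37 °C. MCC was the lowest concentration giving microscopically visible alteration of cell morphology.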

A word on the EC50: it is the concentration that produces a half-maximal response. A lower EC50 goes with higher potency in that assay. A word on the CC50: it is the concentration that lowers cell viability or growth by half. Regarding `CCCCCCCCC#Cc1cc2cn([C@@H]3O[C@H](CO)[C@@H](O)[C@H]3O)c(=O)nc2o1`, the EC50 in experiment [1] was above 12 µM; in experiment [2], at least 12 µM; in experiment [3], 6.2 µM; in experiment [4] it was 7.3 µM; in experiment [5], at least 9.3 µM. The cytotoxic concentration (CC50) in experiment [6] was found to be 62 µM. In experiment [6], this compound had an MCC of 49 µM.

For the compound `CCCCCCCCC#Cc1cc2cn(C)c(=O)nc2o1`, the 50% effective concentration (EC50) in experiment [1] is above 175 µM; in experiment [2] it was above 70 µM; in experiment [3], above 175 µM; in experiment [4], above 175 µM; in experiment [5], above 175 µM. The compound further gave a CC50 in experiment [6] above 175 µM. Further, in experiment [6], the MCC was above 175 µM.

As to `CCCCCCC#Cc1cc2cn([C@@H]3O[C@H](CO)[C@@H](O)[C@H]3O)c(=O)nc2o1`, the EC50 in experiment [1] is at least 39 µM; in experiment [2], 39 µM; in experiment [3] it was 19 µM; in experiment [4], above 133 µM; in experiment [5], above 53 µM. Besides, the half-maximal cytotoxic concentration (CC50) in experiment [6] was above 133 µM. For the same compound, in experiment [6], the MCC is at least 133 µM.

Regarding `CCCCCCC#Cc1cc2cn([C@@H]3O[C@H](CO)[C@@H](O)[C@@H]3O)c(=O)nc2o1`, the EC50 in experiment [1] was at least 43 µM; in experiment [2], 34 µM; in experiment [3], 21 µM; in experiment [4], above 53 µM; in experiment [5], above 53 µM. The same compound returned a half-maximal cytotoxic concentration (CC50) in experiment [6] above 53 µM. The compound further returned an MCC in experiment [6] of 133 µM.

`CCCCCCCCCCC#Cc1cc2cn([C@@H]3O[C@H](CO)[C@@H](O)[C@H]3O)c(=O)nc2o1`: the EC50 in experiment [1] was above 4.6 µM; in experiment [2] it was 4.6 µM; in experiment [3] it was 3.5 µM; in experiment [4] it was above 4.6 µM; in experiment [5], above 4.6 µM. In addition, the CC50 in experiment [6] turned out to be 44 µM. This compound came in with an MCC in experiment [6] of 12 µM.

Turning to `CCCCC#Cc1cc2cn(C)c(=O)nc2o1`, the EC50 in experiment [1] was 217 µM; in experiment [2], above 87 µM; in experiment [3], above 87 µM; in experiment [4], above 217 µM; in experiment [5] it was 139 µM. Moreover, the CC50 in experiment [6] is above 217 µM. Further, the MCC in experiment [6] was at least 217 µM.

On to `CCCCCCCCC#Cc1cc2cn([C@H]3C[C@H](O)[C@@H](CO)O3)c(=O)nc2o1`, for which the EC50 in experiment [1] was 2.7 µM; in experiment [2] it was above 13 µM; in experiment [3] it was 6.5 µM; in experiment [4], 7.4 µM; in experiment [5] it was 7.6 µM. In experiment [6], half-maximal cytotoxicity (CC50) was put at 77 µM. In experiment [6], this compound returned an MCC of 52 µM.

In the case of `CCCCC#Cc1cc2cn([C@H]3C[C@H](O)[C@@H](CO)O3)c(=O)nc2o1`, the EC50 in experiment [1] is 87 µM; in experiment [2], at least 135 µM; in experiment [3], 90 µM; in experiment [4], above 150 µM; in experiment [5], above 150 µM. This compound also displayed a CC50 in experiment [6] above 150 µM. The same compound displayed an MCC in experiment [6] above 150 µM.

With `CCCCCCCCC#Cc1cc2cn([C@@H]3O[C@H](CO)[C@@H](O)[C@@H]3O)c(=O)nc2o1`, the EC50 was at least 11 µM in experiment [1]; 11 µM in experiment [2]; 3.7 µM in experiment [3]; above 12 µM in experiment [4]; 12 µM in experiment [5]. For the same compound, the 50% cytotoxic concentration (CC50) in experiment [6] is above 124 µM. In experiment [6], this compound returned an MCC of 49 µM.

In the case of `CCCCCCCCCCC#Cc1cc2cn([C@@H]3O[C@H](CO)[C@@H](O)[C@@H]3O)c(=O)nc2o1`, the EC50 in experiment [1] is at least 16 µM; in experiment [2], above 12 µM; in experiment [3], 5.7 µM; in experiment [4] it was above 12 µM; in experiment [5], above 12 µM. For the same compound, in experiment [6], the CC50 was 116 µM. The compound also displayed an MCC in experiment [6] of 46 µM.

Regarding `CCCCCCCCCCC#Cc1cc2cn([C@H]3C[C@H](O)[C@@H](CO)O3)c(=O)nc2o1`, the EC50 is at least 5.7 µM in experiment [1]; at least 6 µM in experiment [2]; 2.5 µM in experiment [3]; above 4.8 µM in experiment [4]; above 4.8 µM in experiment [5]. In experiment [6], this compound yielded a CC50 of 36 µM. Moreover, in experiment [6], the MCC is 30 µM.

As to `CCCCCCCCCCC#Cc1cc2cn(C)c(=O)nc2o1`, the EC50 in experiment [1], in experiment [2], in experiment [3], in experiment [4] and in experiment [5] was above 150 µM throughout. The compound also yielded a CC50 in experiment [6] above 150 µM. This compound came in with an MCC in experiment [6] above 150 µM.

With `CCCCCCC#Cc1cc2cn([C@H]3C[C@H](O)[C@@H](CO)O3)c(=O)nc2o1`, the EC50 in experiment [1] worked out at 1.5 µM; in experiment [2], 25 µM; in experiment [3] it was 22 µM; in experiment [4], 21 µM; in experiment [5], 19 µM. In experiment [6], this compound displayed a CC50 of 138 µM. This compound registered an MCC in experiment [6] of at least 97 µM.

Take `CCCCCCC#Cc1cc2cn(C)c(=O)nc2o1`: the EC50 in experiment [1] was at least 89 µM; in experiment [2], above 77 µM; in experiment [3] it was 23 µM; in experiment [4], 31 µM; in experiment [5], 37 µM. The CC50 in experiment [6] is above 194 µM. This compound came in with an MCC in experiment [6] of 194 µM.

`CCCCC#Cc1cc2cn([C@@H]3O[C@H](CO)[C@@H](O)[C@@H]3O)c(=O)nc2o1`: the EC50 in experiment [1] is above 144 µM; in experiment [2], above 144 µM; in experiment [3] it was 63 µM; in experiment [4], above 144 µM; in experiment [5], above 144 µM. This compound had a half-maximal cytotoxic concentration (CC50) in experiment [6] above 144 µM. The compound further had an MCC in experiment [6] above 144 µM.

Take `CCCCC#Cc1cc2cn([C@@H]3O[C@H](CO)[C@@H](O)[C@H]3O)c(=O)nc2o1`: the EC50 in experiment [1] is at least 113 µM; in experiment [2], 144 µM; in experiment [3] it was 52 µM; in experiment [4], above 144 µM; in experiment [5] it was above 144 µM. The compound also displayed a CC50 in experiment [6] above 144 µM. The compound also had an MCC in experiment [6] above 144 µM.

On to `Nc1nc2c(ncn2COCCO)c(=O)[nH]1` [ACYCLOVIR], for which, in experiment [6], the CC50 is above 889 µM and the MCC is above 222 µM.

Turning to `O=c1[nH]c(=O)n([C@H]2C[C@H](O)[C@@H](CO)O2)cc1/C=C/Br` [BRIVUDINE], the EC50 in experiment [1] is 0.01 µM; in experiment [2], at least 99 µM; in experiment [3], at least 126 µM. This compound also returned a CC50 in experiment [6] above 150 µM. This compound yielded an MCC in experiment [6] above 150 µM.

Compound `Nc1nc2c(ncn2COC(CO)CO)c(=O)[nH]1` [GANCICLOVIR] came in with an EC50 in experiment [5] of 8.7 µM. Further, in experiment [6], the CC50 was above 197 µM and the MCC is above 197 µM.

Values taken from ChEMBL document CHEMBL1148578, “Synthesis and biological evaluation of 6-(alkyn-1-yl)furo[2,3-d]pyrimidin-2(3H)-one base and nucleoside derivatives” (J Med Chem, 2006).
